MEKK2 mut-MEK5 – MEK5 binding signal on mutant MEKK2 PB1, primary screen, biochemical, multiplex bead flow cytometry, Alexa488-MEK5 | AID 1530, 2009 | Alexa488-MEK5 binding to MEKK2 mutant | actives 0.35% (n = 290,000) | percent response, % at 10 µM; in the data active = percent response above about 24%, passing the limit was not always enough
MEKK3 PB1 HTS – modulators of MEKK3-MEK5 PB1 binding, primary screen, biochemical, wildtype MEKK3, multiplex bead flow cytometry, Alexa488-MEK5; Mitogen-activated protein kinase kinase kinase 3 (Homo sapiens), Q99759; bead-based flow cytometry, Alexa488-MEK5 binding to MEKK3; actives lie on both sides; 0 = blocked by unlabeled MEK5, 100 = vehicle; binding response (% of control), % at 10 µM; actives 1.4% (n = 290,000);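 active = binding response more than 3 SD above or below the average of its plate-row segment, actives on both sides; inconclusive = wells at one plate position flagged as instrument error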;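 note: Alexa488 bead fluorescence after subtracting the streptavidin-only scavenger bead signal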
UBC13 polyUb – UBC13 polyubiquitin chain formation inhibitors, primary screen, biochemical, TR-FRET, uHTS | actives 0.47% (n = 330,000) | inhibition, % at 20 µM | AID 485273, 2010 | Ubiquitin-conjugating enzyme E2 N (Homo sapiens), P61088; in the data active = inhibition above about 45%, passing the limit was not always enough; inconclusive = no clear call, values can overlap the other calls
Target sequence (P61088 whole entry, looked up): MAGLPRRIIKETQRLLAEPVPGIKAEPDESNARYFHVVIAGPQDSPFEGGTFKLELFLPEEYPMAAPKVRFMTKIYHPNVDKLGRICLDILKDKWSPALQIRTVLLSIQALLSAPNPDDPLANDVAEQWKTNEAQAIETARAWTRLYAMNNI
PREPL inhibitor – PREPL enzyme inhibitors, primary screen, biochemical, fluorescence polarization | Prolyl endopeptidase-like (Homo sapiens), Q4J6C6 | recombinant PREPL, fluorescence polarization activity-based probe | inhibition, % at 5.96 µM | actives 0.68% (n = 320,000); in the data active = inhibition above about 43%
Apaf-1 inh – inhibitors of human Apaf-1 apoptosome, primary screen, biochemical, DEVD-Rh110 fluorescence, uHTS. reconstituted apoptosome caspase-3 activity. Apoptotic protease-activating factor 1 (Homo sapiens), O14727. inhibition, % at 20 µM. actives 0.71% (n = 330,000); active = inhibition of at least 40% at 20 µM
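System – cell-free apoptosome with Apaf-1, procaspase-3 and caspase-9 · Buffer or medium – pH 7.5 Hepes buffer with CHAPS, BSA, DTT · Also added – cytochrome c with DEVD-Rh110 · Times – 30 min compound preincubation, 50 min activation, room temperature · Technique – Rh110 fluorescence intensity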
MEKK2 WT-MEK5 – modulators of MEK5 binding to wildtype MEKK2, primary screen, biochemical, multiplex bead flow cytometry, Alexa488-MEK5 | Alexa488-MEK5 binding to MEKK2 WT; actives lie on both sides | binding response (% of control), % at 10 µM | actives 1.1% (n = 290,000); in the data active = binding response below about 67% or above about 130%; inconclusive = no clear call, values can overlap the other calls; inactive = in between
Each line names hits and unclear results; the compound was inactive in the other large screens; ! = repeats disagree; [ ] = another dose, or the depositor's remark. In the library only some 3.1% were active in any assay of this set; here they are far more common.

CCCCCCCCCCCCCCCC[N+](C)(C)CC	UBC13 polyUb 91, Apaf-1 inh 87 (no result: MEKK2 mut-MEK5, MEKK3 PB1 HTS, MEKK2 WT-MEK5)
C(=N\NC1=Nc2cccc3cccc1c23)/c1cccnc1	MEKK2 WT-MEK5 11
Cc1cccc(/C=C2/Sc3ccc(C(=O)NCCCN4CCOCC4)cc3NC2=O)c1	MEKK2 mut-MEK5 25, MEKK2 WT-MEK5 149
CCC1CCCCN1C(=O)COC(=O)c1ccc(Br)o1 (centres undefined)	none (no result: MEKK2 mut-MEK5, MEKK3 PB1 HTS, MEKK2 WT-MEK5)
Cc1ccc(NC(=O)C(OC(=O)c2cnc(C)cn2)c2ccccc2)c([N+](=O)[O-])c1 (centres undefined)	none
CCOC(=O)c1ccc(NS(=O)(=O)c2c(C)nc3sccn3c2=O)cc1	none
O=C(Cn1nc(Cl)nc1Cl)c1ccccc1	none
CCN(CC)c1ccc(/C=C(\C#N)c2nc(-c3cccs3)c(NC(C)=O)s2)cc1	MEKK2 mut-MEK5 517, MEKK2 WT-MEK5 290 (no result: UBC13 polyUb, PREPL inhibitor, Apaf-1 inh)
CCN(CC)CCNC(=O)c1ccc(NC(=O)Nc2cccc3ccccc23)cc1	MEKK2 mut-MEK5 30, MEKK2 WT-MEK5 140
CN1CCN(C2=C(Cl)C(=O)C(c3cnc(N4CCCCC4)s3)=C(Cl)C2=O)CC1	PREPL inhibitor 50, Apaf-1 inh 84
CC(=O)c1ccc(N2CCN(C(=O)c3ccc(NC(=O)C4CCCO4)cc3)CC2)cc1 (centres undefined)	MEKK3 PB1 HTS 81[inhibitor]
O=C(NC(NC1CCS(=O)(=O)C1)C(=O)c1cccs1)c1ccccc1 (centres undefined)	none
CC(C)Cn1c(N)c(C(=O)NCCN2CCOCC2)c2nc3ccccc3nc21	none
Cc1ccc(S(=O)(=O)N[C@@H](Cc2ccccc2)C(=O)N2CCC[C@@H]2C(=O)O)cc1	none
CCCN1C/C(=C/c2ccc3c(c2)OCO3)C(=O)/C(=C/c2ccc3c(c2)OCO3)C1	MEKK3 PB1 HTS 136
CCOc1ccccc1OCC(=O)OC(C)C(=O)Nc1ncc(Cl)cc1Cl (centres undefined)	none (no result: MEKK2 mut-MEK5, MEKK3 PB1 HTS, MEKK2 WT-MEK5)
CCCN1CCN(C(=O)C2CCN(c3nnc(C)c4c(C)n(-c5ccc(C)cc5)nc34)CC2)CC1	MEKK2 mut-MEK5 134
COc1cccc(-c2nnc(SCC(=O)NC3CCS(=O)(=O)C3)n2C)c1 (centres undefined)	none (no result: MEKK2 mut-MEK5, MEKK3 PB1 HTS, MEKK2 WT-MEK5)
COc1ccc(N=c2scc(-c3ccc(S(=O)(=O)N4CCOCC4)cc3)n2CCCO)cc1	MEKK3 PB1 HTS 2.0[inhibitor], MEKK2 WT-MEK5 3.0[inhibitor] (no result: UBC13 polyUb, PREPL inhibitor, Apaf-1 inh)
CN(C)CCC(O)c1ccccc1 (centres undefined)	MEKK2 WT-MEK5 -4.0
Cc1ccc(NCC(=O)Nc2cccc(F)c2)cc1S(=O)(=O)N1CCCCCC1	none
Cc1cc(C)n(CC(O)Cn2ccc3ccccc32)n1 (centres undefined)	none
Cc1ccnc2nc(C(=O)OCC(=O)NCc3cccc(Cl)c3)nn12	none (no result: MEKK2 mut-MEK5, MEKK3 PB1 HTS, MEKK2 WT-MEK5)
Cc1cc(C)c2[nH]c(O)c(N=NC(=O)c3cc4c(s3)CCCC4)c2c1	none
Cc1cc(C)n(-c2ccc(C(=O)OCC(=O)Nc3ccccc3F)cc2)n1	none (no result: MEKK2 mut-MEK5, MEKK3 PB1 HTS, MEKK2 WT-MEK5)
O=C(O)c1cc(O)c2c(c1)[C@@H]([C@H]1c3cc(C(=O)O)cc(O)c3C(=O)c3c(O[C@@H]4O[C@H](CO)[C@@H](O)[C@H](O)[C@H]4O)cccc31)c1cccc(OC3O[C@H](CO)[C@@H](O)[C@H](O)[C@H]3O)c1C2=O (some centres undefined)	UBC13 polyUb inconclusive, PREPL inhibitor 106, Apaf-1 inh 95 (no result: MEKK2 mut-MEK5, MEKK3 PB1 HTS, MEKK2 WT-MEK5)
CCCCCCc1cc2cc(-c3nnc(-c4cc(OC)c(OC)c(OC)c4)o3)c(=O)oc2cc1O	Apaf-1 inh 63
CN(C)c1nc(-c2cn(CCC#N)c3ccccc23)cs1	MEKK2 WT-MEK5 -15
CCCCCC[N+](C)(C)CCSSCC[N+](C)(C)CCCCCC	none
COc1ccc(-c2cc(C#N)nc(N3CCN(C)CC3)n2)cc1	none
CCN(CC)CCNC(=O)c1ccc(NC(=O)c2ccc(F)cc2)cc1	none
CCOC(=O)CC(=O)CSc1nc(-c2cccnc2)ccc1C#N	none
COc1ccc(-c2coc3cc4oc(=O)cc(-c5ccccc5)c4cc23)cc1F	MEKK3 PB1 HTS 132
CCOc1ccc(CC(=N)C2=C(O)CC(C)(C)CC2=O)cc1OCC	none
COc1ccccc1NS(=O)(=O)c1cccc(C(=O)N(C)Cc2cccs2)c1	none
Cc1ccc2c(c1)c(C)c(C)n2CC(O)CN1CCOCC1 (centres undefined)	MEKK2 WT-MEK5 -5.0[inhibitor]
O=C(Cc1ccc(Cl)cc1)N1CCN(C(=O)c2ccco2)CC1	none
Fc1cccc(Cl)c1CNc1ccc(N2CCCC2)cc1	Apaf-1 inh 48
O=C(Nc1ccc2ccccc2c1)c1ccc2[nH]c(=O)c(=O)[nH]c2c1	none
O=C(O)CCC1c2cc3c4cc2OC2Oc5cc6c(cc51)C(CCC(=O)O)c1cc5c7cc1OC(O6)c1cc6cc(c1)Oc1cc(cc(C(=O)O)c1)Oc1cc8cc(c1)C(Oc1cc(c(cc1C5CCC(=O)O)C3CCC(=O)O)OC(O4)c1cc(cc(c1)Oc1cc(cc(C(=O)O)c1)O8)Oc1cc(cc(C(=O)O)c1)Oc1cc(cc2c1)Oc1cc(cc(C(=O)O)c1)O6)O7 (centres undefined)	UBC13 polyUb 122, Apaf-1 inh 99 (no result: MEKK2 mut-MEK5, MEKK3 PB1 HTS, MEKK2 WT-MEK5)
CN(C)CCSc1nc(N)c2c3c(sc2n1)CN(C)CC3	UBC13 polyUb 75
Nc1scc2c(C(=O)N/N=C/c3ccc(Cl)cc3)nn(-c3ccccc3)c(=O)c12	Apaf-1 inh 42
C[C@H]1c2cccc(O)c2C(O)=C2C(=O)C3(O)C(O)=C(C(N)=O)C(=O)[C@@H](N(C)C)[C@@H]3[C@@H](O)[C@@H]21 (some centres undefined)	none (no result: MEKK2 mut-MEK5, MEKK3 PB1 HTS, MEKK2 WT-MEK5)
CN1CCN(c2ccccc2NC(=O)c2ccc(-c3cccc([N+](=O)[O-])c3)o2)CC1	none (no result: UBC13 polyUb, Apaf-1 inh)
COCCn1c(-c2ccc(OC)cc2)cnc1N	MEKK2 WT-MEK5 -6.0
NC(=O)CSc1nnc(-c2ccccc2F)n1C1CC1	none
